{"data": "Published values collected from several papers", "BTK": "Tyrosine-protein kinase BTK (BTK, Homo sapiens, UniProt Q06187)", "note": "Each line is one published result; the experiments were not run side by side."}
{"Compound": "Cc1nc(Nc2ncc(C(=O)Nc3c(C)cccc3Cl)s2)cc(N2CCC(O)CC2)n1", "target": "BTK", "read-out": "enzyme activity", "action": "inhibitor", "method": "mobility shift", "tested at": "1 nM", "measurement": "inhibition", "result": "77%"}
{"Compound": "C#Cc1cnc(Nc2ccnc(CO)c2)nc1Nc1ccccc1S(C)(=O)=NC#N (stereo not shown)", "target": "BTK", "read-out": "cell-free assay", "tested at": "1 µM", "measurement": "remaining signal", "result": "41%"}
{"Compound": "C=CC(=O)Nc1cccc(Oc2nc(Nc3ccc(N4CCN(C)CC4)cc3)nc3ccoc23)c1", "target": "Tyrosine-protein kinase BTK, non-phosphorylated (BTK, Homo sapiens, UniProt Q06187)", "read-out": "cell-free assay", "method": "TR-FRET", "measurement": "kinact/KI", "result": "219000 M⁻¹ s⁻¹"}
{"Compound": "[2H]c1cc(C)c(NC(=O)c2cnc(Nc3cc(N4CC[C@@H](O)C4)nc(C)n3)s2)c(Cl)c1", "target": "BTK", "read-out": "enzyme activity", "action": "inhibitor", "method": "mobility shift", "tested at": "1 nM", "measurement": "inhibition", "result": "73%"}
{"Compound": "CN1CCN(C(=O)c2ccc(NC(=O)Nc3ccc(N(C)c4ccnc(Nc5ccc(CS(C)(=O)=O)cc5)n4)cc3)cc2)CC1", "target": "BTK", "read-out": "binding", "method": "competition with immobilised ligand", "tested at": "1 µM", "measurement": "remaining binding", "result": "50%"}
{"Compound": "N#Cc1ccc(NC(=O)Nc2ccccc2)cc1", "target": "BTK", "read-out": "cell-free assay", "method": "competition with immobilised ligand", "tested at": "25 µM", "measurement": "remaining binding", "result": "89%"}
{"Compound": "COc1ccc2oc(-c3ccc4nc(N)oc4c3)c/c(=N\\c3ccccc3NC(=O)CCN)c2c1", "target": "Tyrosine-protein kinase BTK (BTK, Homo sapiens, UniProt Q06187, R28H)", "read-out": "cell-free assay", "tested at": "1 µM", "measurement": "remaining signal", "result": "99%"}
{"Compound": "CCCCC(=O)Nc1ccc(-c2ccc3ncn(CCC)c(=O)c3c2)cn1", "target": "BTK", "read-out": "binding", "method": "competition with immobilised ligand", "tested at": "0.5 µM", "measurement": "remaining binding", "result": "89%"}
{"Compound": "Cc1nc(Nc2ncc(C(=O)Nc3c(C)cccc3Cl)s2)cc(N2CC[C@H](N)C2)n1", "target": "BTK", "read-out": "enzyme activity", "action": "inhibitor", "method": "mobility shift", "tested at": "1 nM", "measurement": "inhibition", "result": "65%"}
{"Compound": "CC#CC(=O)N1CCC[C@H]1c1nc(-c2ccc(C(=O)Nc3ccccn3)cc2)c2c(N)nccn12", "target": "BTK", "read-out": "enzyme activity", "action": "inhibitor", "tested at": "1 µM", "measurement": "inhibition", "result": "100%"}
{"Compound": "C1=C/COCc2cc(ccc2OCCN2CCCC2)Nc2nccc(n2)-c2cccc(c2)COC/1", "target": "BTK", "read-out": "cell-free assay", "tested at": "0.1 µM", "measurement": "remaining signal", "result": "100%"}
{"Compound": "CO[C@@H]1[C@H](N(C)C(=O)c2ccccc2)C[C@H]2O[C@]1(C)n1c3ccccc3c3c4c(c5c6ccccc6n2c5c31)C(=O)NC4", "target": "BTK", "read-out": "enzyme activity", "action": "inhibitor", "tested at": "1 µM", "measurement": "inhibition", "result": "0%"}
{"Compound": "COc1ccc2[nH]c3c4[nH]c5ccc(OC)cc5c4c4c(c3c2c1)C(=O)NC4=O", "target": "BTK", "read-out": "binding", "method": "competition with immobilised ligand", "tested at": "1 µM", "measurement": "remaining binding", "result": "74%"}
